Measured values taken from ChEMBL document CHEMBL1154123, “Targeted isolation and structure elucidation of stilbene glycosides from the bark of Lysidice brevicalyx Wei guided by biological and chemical screening” (J Nat Prod, 2008).

What was measured:
[1] = Antioxidant activity against ferrous ion-induced lipid peroxidation in liver microsomes assessed as inhibition rate at 100 uM by TBA method in presence of cysteine; format: functional; parameters: scale not given: the % may be the effect or the level left; details: Microsome
Procedure, shortened: (§1)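 Liver microsomal protein (1.0 mg in 1 mL 0.1 M PBS, pH 7.4) incubated with […] cysteine and test sample at 37 °C for 15 min; peroxidation initiated with 0.05 mM FeSO4. Stopped with 20% trichloroacetic acid, centrifuged, supernatant heated with 0.67% TBA 10 min at 100 °C. MDA read at 532 nm; inhibition rate calculated against Fe2+-cysteine and solvent-only controls. Vitamin E positive control.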

[2] = Antioxidant activity against ferrous ion-induced lipid peroxidation in liver microsomes assessed as inhibition rate at 10 uM by TBA method in presence of cysteine; format: functional; parameters: scale not given: the % may be the effect or the level left; details: Microsome; procedure, shortened: as §1

C[C@@H]1O[C@@H](OC[C@H]2O[C@@H](Oc3cc(O)cc(/C=C\c4ccc(O)cc4)c3)[C@H](O[C@@H]3O[C@@H](C)[C@H](O)[C@@H](O)[C@H]3O)[C@@H](O)[C@@H]2O)[C@H](O)[C@H](O)[C@H]1O
Activity [1]: 25% | Activity [2]: 8%

C[C@@H]1O[C@@H](O[C@H]2[C@H](Oc3cc(O)cc(/C=C/c4ccc(O)cc4)c3)OC[C@@H](O)[C@@H]2O)[C@H](O)[C@H](O)[C@H]1O
Activity [1]: 67% | Activity [2]: 6%

C[C@@H]1O[C@@H](OC[C@H]2O[C@@H](Oc3cc(O)cc(/C=C/c4ccc(O)cc4)c3)[C@H](O[C@@H]3O[C@@H](C)[C@H](O)[C@@H](O)[C@H]3O)[C@@H](O)[C@@H]2O)[C@H](O)[C@H](O)[C@H]1O
Activity [1]: 39% | Activity [2]: 5%

COc1ccc(CCN(C)CCCC(C#N)(c2ccc(OC)c(OC)c2)C(C)C)cc1OC (configuration not stated)
Activity [1]: 81% | Activity [2]: 33%

C[C@@H]1O[C@@H](OC[C@H]2O[C@@H](Oc3cc(O)cc(/C=C/c4ccc(O)cc4)c3)[C@H](O)[C@@H](O)[C@@H]2O)[C@H](O)[C@H](O)[C@H]1O
Activity [1]: 31% | Activity [2]: 11%

C[C@@H]1O[C@@H](OC[C@H]2O[C@@H](Oc3cc(O)cc(/C=C\c4ccc(O)cc4)c3)[C@H](O)[C@@H](O)[C@@H]2O)[C@H](O)[C@H](O)[C@H]1O
Activity [1]: 15% | Activity [2]: 0%

OC[C@H]1O[C@@H](O[C@H]2[C@H](Oc3cc(O)cc(/C=C/c4ccc(O)cc4)c3)OC[C@@H](O)[C@@H]2O)[C@H](O)[C@@H](O)[C@@H]1O
Activity [1]: 29% | Activity [2]: 5%

C[C@@H]1O[C@@H](O[C@H]2[C@H](Oc3cc(O)cc(/C=C/c4ccc(O)cc4)c3)O[C@H](CO)[C@@H](O)[C@@H]2O)[C@H](O)[C@H](O)[C@H]1O
Activity [1]: 39% | Activity [2]: 9%

OC[C@H]1O[C@@H](Oc2cc(O)cc(/C=C/c3ccc(O)cc3)c2)[C@H](O)[C@@H](O)[C@@H]1O
Activity [1]: 100% | Activity [2]: 29%

C[C@@H]1O[C@@H](O[C@H]2[C@H](Oc3cc(O)cc(/C=C\c4ccc(O)cc4)c3)O[C@H](CO)[C@@H](O)[C@@H]2O)[C@H](O)[C@H](O)[C@H]1O
Activity [1]: 10% | Activity [2]: 11%

Oc1ccc(/C=C/c2cc(O)cc(O[C@@H]3O[C@H](CO[C@@H]4OC[C@@H](O)[C@H](O)[C@H]4O)[C@@H](O)[C@H](O)[C@H]3O)c2)cc1
Activity [1]: 21% | Activity [2]: 4%
